Like-named read-outs stand apart in the source and are kept apart here.
Tests used:
[1] = system: SH-SY5Y cells; experiment: Cell viability / cytotoxicity assessment in SH-SY5Y cells; type: cell-based, human
[2] = target: T1, GSK3β (Homo sapiens, UniProt P49841); experiment: GSK3β enzyme kinetics; type: biochemical; conditions: noncompetitive inhibition with respect to ATP, GS2 constant at 17 μM, varying ATP
How it was run: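 Substrate GS2 held at 17 μM while ATP and test compound concentrations were varied. Vehicle was 5% DMSO. Quadruplicates from each of two independent experiments; means ± SEM.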

[3] = system: SH-SY5Y cells; experiment: Aβ42-induced tau phosphorylation in SH-SY5Y cells; type: cell-based, human
How it was run: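 SH-SY5Y cells were seeded at 3 × 10^5 cells/mL in DMEM/F12 with 1% FBS. […] Lysates in pyrophosphate buffer pH 7.4, 10 μg/lane, 10% SDS-PAGE, PVDF; primary antibodies 2 h at room temperature; β-actin loading control.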

[4] = target: PKC (Homo sapiens, UniProt P17252); experiment: Kinase selectivity panel; type: biochemical; conditions: read-out: Inhibition against PKC
[5] = target: T1, GSK3β; type: biochemical
[6] = system: SH-SY5Y cells; experiment: Neuroprotection against Aβ42-induced cytotoxicity, cell viability assay; type: cell-based, human; conditions: 1 112 μM; combinations with LiCl 10 mM or TDZD-8 10 μM; 10 μM Aβ42, 72 h
[7] = target: CDK5/p25 (Homo sapiens, UniProt Q00535); experiment: ADP-Glo kinase luminescent assay, CDK5/p25 inhibition; type: biochemical
[8] = system: SH-SY5Y cells; experiment: Morphological changes of SH-SY5Y cells; type: cell-based, human
How it was run: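 SH-SY5Y cultures (37 °C, humidified, 5% CO2) were examined by microscopy after 72 h. Conditions were 0.2% DMSO vehicle control, 10 μM Aβ42 alone, or test compound pretreatment followed by 10 μM Aβ42. Read-out was differentiation state and neurite extension or retraction.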

[9] = target: T1, GSK3β; experiment: Promiscuous aggregation assay: GSK3β inhibition with Triton X-100; type: biochemical
[10] = system: other 18 kinases; experiment: Kinase selectivity panel; type: biochemical; conditions: 224 μM; p > 0.05
[11] = target: CK2 (Homo sapiens, UniProt P68400); experiment: Kinase selectivity panel; type: biochemical; conditions: read-out: Inhibition against CK2
[12] = target: AKT1 (Homo sapiens, UniProt P31749); experiment: Kinase selectivity panel; type: biochemical; conditions: read-out: Inhibition against AKT1
AKT1, sequence (P31749 whole entry): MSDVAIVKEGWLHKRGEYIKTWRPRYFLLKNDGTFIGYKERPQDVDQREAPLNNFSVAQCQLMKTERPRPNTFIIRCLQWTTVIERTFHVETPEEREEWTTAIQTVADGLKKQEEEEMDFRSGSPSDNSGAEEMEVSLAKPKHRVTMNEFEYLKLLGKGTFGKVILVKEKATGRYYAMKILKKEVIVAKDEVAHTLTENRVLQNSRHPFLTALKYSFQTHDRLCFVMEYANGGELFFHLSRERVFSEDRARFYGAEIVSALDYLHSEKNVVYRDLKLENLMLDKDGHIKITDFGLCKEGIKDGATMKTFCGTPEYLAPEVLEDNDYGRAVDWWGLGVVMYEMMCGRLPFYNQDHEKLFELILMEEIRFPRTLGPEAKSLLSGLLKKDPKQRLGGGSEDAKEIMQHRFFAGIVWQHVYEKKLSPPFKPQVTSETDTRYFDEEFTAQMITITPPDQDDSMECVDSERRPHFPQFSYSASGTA

T1 sequence (P49841 whole entry): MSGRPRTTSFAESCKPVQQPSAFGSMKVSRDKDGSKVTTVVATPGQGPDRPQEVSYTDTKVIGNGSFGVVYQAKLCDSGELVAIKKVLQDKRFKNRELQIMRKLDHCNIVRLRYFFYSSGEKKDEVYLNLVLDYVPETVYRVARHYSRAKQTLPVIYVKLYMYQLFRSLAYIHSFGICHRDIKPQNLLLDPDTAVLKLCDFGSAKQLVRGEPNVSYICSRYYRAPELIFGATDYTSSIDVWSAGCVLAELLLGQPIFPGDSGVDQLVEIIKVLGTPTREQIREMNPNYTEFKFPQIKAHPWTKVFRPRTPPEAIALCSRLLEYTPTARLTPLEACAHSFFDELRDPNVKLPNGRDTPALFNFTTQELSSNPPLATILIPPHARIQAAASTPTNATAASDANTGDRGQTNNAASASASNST
CDK5/p25, sequence (Q00535 whole entry): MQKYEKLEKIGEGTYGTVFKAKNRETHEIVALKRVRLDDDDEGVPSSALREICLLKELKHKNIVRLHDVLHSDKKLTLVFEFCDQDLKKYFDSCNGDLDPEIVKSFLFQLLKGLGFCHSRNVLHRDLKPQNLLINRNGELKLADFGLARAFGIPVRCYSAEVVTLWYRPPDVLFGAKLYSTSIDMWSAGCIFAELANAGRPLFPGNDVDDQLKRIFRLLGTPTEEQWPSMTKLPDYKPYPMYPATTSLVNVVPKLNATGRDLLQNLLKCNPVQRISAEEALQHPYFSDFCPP
CDK5/p25, sequence (Q15078 99-307 partner limits assumed): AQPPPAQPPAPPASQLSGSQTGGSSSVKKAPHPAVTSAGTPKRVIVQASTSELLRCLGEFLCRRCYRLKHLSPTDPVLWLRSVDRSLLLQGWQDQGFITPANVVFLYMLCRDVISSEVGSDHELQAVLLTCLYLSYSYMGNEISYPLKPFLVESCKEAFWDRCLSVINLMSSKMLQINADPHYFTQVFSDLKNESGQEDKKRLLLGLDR
CK2, sequence (P68400 whole entry): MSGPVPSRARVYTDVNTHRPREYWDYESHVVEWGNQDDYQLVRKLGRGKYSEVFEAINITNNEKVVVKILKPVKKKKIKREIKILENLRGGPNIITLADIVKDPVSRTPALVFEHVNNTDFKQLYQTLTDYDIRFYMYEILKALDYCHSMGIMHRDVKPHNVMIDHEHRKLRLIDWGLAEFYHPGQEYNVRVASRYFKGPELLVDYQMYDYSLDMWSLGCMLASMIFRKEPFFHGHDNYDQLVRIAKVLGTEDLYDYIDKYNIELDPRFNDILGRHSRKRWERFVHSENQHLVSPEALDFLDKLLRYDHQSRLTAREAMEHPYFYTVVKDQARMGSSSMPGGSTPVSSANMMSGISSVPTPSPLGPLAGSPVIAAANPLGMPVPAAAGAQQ

O=c1cc(-c2ccc(O)c(O)c2)oc2cc(O)c([C@@H]3O[C@H](CO)[C@@H](O)[C@H](O)[C@H]3O)c(O)c12 [Compound 1, isoorientin]
Dose up to which no cytotoxicity to SH-SY5Y cells was noted ([1]; 72 h): > 896 µM
Effect on cell proliferation ([1]; 72 h, without Aβ42): slightly stimulated cell proliferation
Ki [2]: 210 ± 22 µM
Levels of GSK3β pS9 and total GSK3β ([3]; co-incubation of 1 with 10 μM Aβ42, 72 h, compared to untreated cells, p > 0.05): No significant change
inhibition at 224 µM [4]: ~30%
Decrease of GSK3β kinase activity ([5]; 224 μM, compared to control (100% kinase activity), p < 0.0001): 52.4%
Neuroprotection against cell viability loss, single concentration [6]: neuroprotection against cell viability loss
IC50 [7]: > 15000 µM
Cell morphology ([8]; pretreatment of 28 μM 1 followed by 10 μM Aβ42, 72 h): Partial differentiated cells with extended neurites
Cell morphology ([8]; pretreatment of 448 μM 1 followed by 10 μM Aβ42, 72 h): Protected differentiated cells with extended axons and dendrites
IC50 [9]: 192 µM
Inhibition of other 18 kinases of the panel [10]: did not significantly inhibit
inhibition at 224 µM [11]: ~30%
inhibition at 224 µM [12]: ~30%

O=c1cc(-c2ccc(O)c(O)c2)oc2cc(O)cc(O)c12 [luteolin]
IC50 ([9]; IC50, GSK3β, with 0.01% Triton, with 0.01% Triton X-100): 32 µM
IC50 ([9]; IC50, GSK3β, without Triton, before addition of Triton X-100): 2 µM

3’-methoxymaysin [Compound 2]
IC50 ([5]; read-out: IC50, GSK3β inhibition, 25 μM ATP, 1 h, room temperature): 288 µM
IC50 ([7]; read-out: IC50, CDK5/p25): > 15000 µM

β-Amyloid fragment peptide 1–42 [Aβ42]
Inhibition of cell growth ([1]; 10 μM Aβ42): about 50%
Increase of tau phosphorylation at pS199/pS202 relative to untreated cells ([3]; 10 μM Aβ42, 72 h): approximately 3.5 fold
Increase of tau phosphorylation at pS396 relative to untreated cells ([3]; 10 μM Aβ42, 72 h): ~2.3 fold
Cell morphology ([8]; 10 μM Aβ42 treatment, 72 h): Impaired and nondifferentiated cells with retracted neurites

— paper PMC7355085 (ACS chemical neuroscience, 2016)
